Article PMC12808645 (Nature Communications, 2025)

How the values were obtained:
stink bug Nan-Iav [1] = target: stink bug Nan-Iav; parameters: species or system Halyomorpha halys; conditions: read-out: [3H]-AP binding Kd
Nan only, WT = experiment: [3H]-AP binding to Nan-only membranes, WT; parameters: species or system Halyomorpha halys; conditions: read-out: [3H]-AP binding Kd
In short: (§1)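 Nan expressed in HEK293S GnTI- suspension cells (1–1.5 M/mL) by 3% (v/v) baculovirus, ~1 day at 37 °C then 48 h at 25 °C. Membranes were made by sonication and spun at 300 × g 10 min then 50,000 × g 2 h. Saturation binding used 60–100 µg membranes with [3H]-AP in pH 7.4 HEPES binding buffer (CaCl2, MgCl2, 0.0025% Tween-20), 3 h at room temperature. Samples were filtered on 0.1% PEI-treated filters, washed thrice with ice-cold buffer, and counted by scintillation. Nonspecific binding was set with 500-fold excess unlabeled AP.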

Nan only, Y172A = experiment: [3H]-AP binding to Nan-only membranes, Y172A; parameters: species or system Halyomorpha halys; conditions: NanY172A
In short: as §1

Nan only, Y177A = experiment: [3H]-AP binding to Nan-only membranes, Y177A; parameters: species or system Halyomorpha halys
In short: as §1

Nan-IavY325A = type: binding, Halyomorpha halys
Drosophila Nan-Iav = conditions: cited from earlier work
stink bug Nan-Iav [2] = type: binding, Halyomorpha halys
Nan-Iav(∆697-C) = type: cell-based, Halyomorpha halys; conditions: 1 mM Ca2+, Δ C-ter (Iav∆(697-986))
Nan-IavW701A = experiment: Whole-cell electrophysiology, Nan-IavW701A; type: cell-based, Halyomorpha halys; conditions: 1 mM Ca2+

C[C@]1(COC(=O)C2CC2)[C@@H]2C[C@H](O)[C@@]3(C)Oc4cc(-c5cccnc5)oc(=O)c4[C@H](O)[C@@H]3[C@@]2(C)CC[C@@H]1OC(=O)C1CC1 [[^3H]-AP]
Kd (stink bug Nan-Iav [1]): 0.017 nM
Kd (Nan only, WT): 0.089 nM
higher [3H]-AP Kd compared to WT Nan (Nan only, Y172A): 7.5 fold
[3H]-AP binding Kd (Nan only, Y177A): lacks measurable binding

NC(=O)c1cccnc1 [NAM, nicotinamide]
NAM binding (in words) (Nan-IavY325A): eliminated NAM binding
EC50 (Drosophila Nan-Iav): 14000 nM

CC1=NNC(=O)N(/N=C/c2cccnc2)C1 [PM, pymetrozine]
binding mode versus [3H]-AP (stink bug Nan-Iav [2]): competitive binding

[Ca+2] [Ca^2+]
% inhibition of inward current (Nan-Iav(∆697-C)): ~ 10%
% inhibition of inward current (Nan-IavW701A): ~ 10%
